From ChEMBL document CHEMBL4177753, “Structural Modification of Natural Product Ganomycin I Leading to Discovery of a α-Glucosidase and HMG-CoA Reductase Dual Inhibitor Improving Obesity and Metabolic Dysfunction in Vivo” (J Med Chem, 2018)
Activity calls are given as the source filed them. The rule behind the calls is not given here.

Key:
[1] = system: Mus musculus; test: Hypoglycemic activity in C57BL/6J DIO mouse assessed as decrease in blood glucose AUC at 0.3 to 3 mg/kg administered daily via oral gavage for 25 days by OGTT; assay type: functional, organism-based
Outline: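 Male ob/ob or high-fat-diet C57BL/6J mice dosed daily by gavage at 0.3–3.0 mg/kg. OGTT: glucose 2 g/kg orally after overnight fast. ITT: insulin 0.6 U/kg i.p. after 4 h fast. Glucometer readings at 0, 40, 80 and 120 min; AUC computed from the curves.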

[2] = system: Mus musculus; test: Downregulation of Tnfa mRNA expression in ob/ob mouse ileum at 3 mg/kg administered daily via oral gavage for 31 days by RNA-seq analysis; assay type: functional, organism-based
[3] = system: Mus musculus; test: Toxicity in C57BL/6J mouse assessed as effect on plasma ALT levels at 30 mg/kg administered daily via oral gavage for 3 months; assay type: organism-based; conditions: in vivo
Outline: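 Long-term safety study in C57BL/6J mice, 20 male and 20 female, sorted by gender, blood glucose and body weight into four groups (n = 10 each). Treated groups of each sex got 30.0 mg/kg daily by oral gavage in soybean vehicle. Vehicle groups got an equal volume of soybean. Dosing ran three months, with behavior, survival, body weight, blood glucose, liver function and organ coefficients recorded.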

[4] = system: Mus musculus; test: Reduction of plasma LPS levels in ob/ob mouse at 3 mg/kg administered daily via oral gavage for 31 days by ELISA relative to vehicle-treated control; assay type: functional; parameters: scale not given: the % may be the effect or the level left
Outline: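 Male ob/ob mice treated daily by gavage (soybean vehicle); plasma LPS and TNF-α quantified by ELISA kits. For antibiotic groups, ob/ob mice first received an oral antibiotic cocktail (ampicillin 1 g/L, vancomycin, neomycin, gentamycin, erythromycin) for three weeks, then 3.0 mg/kg/day; n = 8 per group.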

[5] = system: Mus musculus; test: Hypoglycemic activity in antibiotic-treated ob/ob mouse assessed as decrease in fasting blood glucose levels at 3 mg/kg administered daily via oral gavage for 3 weeks; assay type: functional, organism-based
Outline: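 Male ob/ob mice pretreated three weeks with ampicillin (1 g/L), vancomycin, neomycin, gentamycin and erythromycin. Groups of n = 8 given 3.0 mg/kg/day orally in soybean vehicle versus vehicle. Plasma and hepatic lipids, fasting glucose, OGTT (glucose 2 g/kg after overnight fast) and HbA1c measured.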

[6] = system: Lachnospiraceae; test: Increase in Lachnospiraceae levels in cecum of ob/ob mouse at 1 to 3 mg/kg administered daily via oral gavage for 31 days by 16S rRNA gene high-throughput sequencing method; assay type: functional, organism-based
Outline: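 Caecum contents (about 150 mg) from ob/ob mice given 1.0 or 3.0 mg/kg by gavage; DNA extracted, 16S rRNA gene V3-V4 region amplified and sequenced on Illumina HiSeq PE250; community compared with vehicle group by NMDS/MRPP and LEfSe.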

[7] = system: Mus musculus; test: Hypolipidemic activity in ob/ob mouse assessed as decrease in fat deposition in liver at 3 mg/kg administered daily via oral gavage for 31 days by […] staining-based microscopic method; assay type: functional, organism-based
Outline: (§1)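 Male ob/ob mice dosed by gavage (soybean vehicle); liver and abdominal white adipose tissue fixed in 10% formaldehyde-PBS pH 7.4, paraffin-embedded, sectioned, stained with H&E, Oil Red O or sirius red, and examined by light microscopy.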

[8] = system: Alphaproteobacteria; test: Decrease in Alphaproteobacteria levels in cecum of ob/ob mouse at 1 to 3 mg/kg administered daily via oral gavage for 31 days by 16S rRNA gene high-throughput sequencing method; assay type: functional, organism-based
Outline: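 Male ob/ob mice dosed daily by gavage at 1.0 or 3.0 mg/kg, compared with vehicle group. DNA extracted from about 150 mg caecum contents. 16S rRNA V3–V4 region amplified and sequenced on Illumina HiSeq PE250. Community compared by NMDS/MRPP; discriminant taxa identified by LEfSe.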

[9] = AUC (0 to t) in Sprague-Dawley rat at 2 mg/kg, po; assay type: ADME, organism-based; conditions: in vivo
Outline: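 Male Sprague-Dawley rats (n = 6, 0.21–0.23 kg), single oral dose 2.0 mg/kg. Orbital blood sampled 0–16 h into heparinized tubes. Plasma was protein-precipitated with methanol, with internal standard added. Quantified by UPLC-ESI(+)-QTOF-MS in SIM mode on a C18 column with a methanol/0.3% formic acid water gradient. Linear range 0.54–107 ng/ml.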

[10] = system: Mus musculus; test: Antiobesity activity in antibiotic-treated ob/ob mouse assessed as reduction in cumulative food intake at 3 mg/kg administered daily via oral gavage for 18 days; assay type: functional, organism-based
Outline: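 Male ob/ob mice given drinking water with ampicillin (1 g/L), vancomycin and other antibiotics for three weeks. Groups of n = 8 were dosed at 3.0 mg/kg/day by mouth in soybean vehicle, alongside non-antibiotic ob/ob groups. Weight gain and food intake recorded.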

[11] = system: Mus musculus; test: Hypolipidemic activity in ob/ob mouse assessed as decrease in size of adipocytes in white adipose tissue at 3 mg/kg administered daily via oral gavage for 31 days by hematoxylin-eosin staining-based microscopic method; assay type: functional, organism-based; outline: as §1
[12] = target: T1, 3-hydroxy-3-methylglutaryl-coenzyme A reductase (Sus scrofa) (UniProt Q1W675); test: (§2) Inhibition of pig liver microsomal HMG-CoA reductase by colorimetric method
T1 sequence (whole entry): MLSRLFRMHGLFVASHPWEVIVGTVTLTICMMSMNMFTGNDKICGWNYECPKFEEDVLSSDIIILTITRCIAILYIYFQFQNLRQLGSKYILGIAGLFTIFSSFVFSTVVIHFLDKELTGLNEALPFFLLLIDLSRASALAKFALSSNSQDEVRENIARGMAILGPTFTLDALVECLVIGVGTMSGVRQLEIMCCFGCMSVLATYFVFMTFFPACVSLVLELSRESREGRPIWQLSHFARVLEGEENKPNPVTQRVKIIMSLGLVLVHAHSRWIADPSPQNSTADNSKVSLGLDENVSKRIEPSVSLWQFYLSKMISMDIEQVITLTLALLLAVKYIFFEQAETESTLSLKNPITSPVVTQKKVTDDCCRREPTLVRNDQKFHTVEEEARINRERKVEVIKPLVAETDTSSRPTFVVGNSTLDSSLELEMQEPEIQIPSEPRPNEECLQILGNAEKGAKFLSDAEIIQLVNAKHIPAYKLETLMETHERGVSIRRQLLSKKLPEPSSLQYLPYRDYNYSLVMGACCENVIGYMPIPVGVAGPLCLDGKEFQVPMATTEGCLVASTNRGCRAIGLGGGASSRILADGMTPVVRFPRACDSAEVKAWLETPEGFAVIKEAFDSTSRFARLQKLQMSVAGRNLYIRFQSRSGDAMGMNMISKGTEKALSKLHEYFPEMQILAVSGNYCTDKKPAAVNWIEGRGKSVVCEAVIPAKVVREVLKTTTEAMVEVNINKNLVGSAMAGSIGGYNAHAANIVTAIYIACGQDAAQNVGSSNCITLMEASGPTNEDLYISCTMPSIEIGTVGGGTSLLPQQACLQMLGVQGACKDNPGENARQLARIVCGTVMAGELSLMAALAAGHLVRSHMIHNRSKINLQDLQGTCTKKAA
Outline: (§3)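 Pig liver microsomal HMG-CoA reductase; compounds tested at several concentrations, each in triplicate; control uses phosphate buffer instead of compound, blank uses buffer instead of enzyme. Absorbance read at 405 nm; % inhibition from blank-corrected OD of test versus control; IC50 fitted from the inhibition-concentration series.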

[13] = target: T2, 3-hydroxy-3-methylglutaryl-coenzyme A reductase (Sus scrofa, UniProt Q1W675); test: as §2; outline: as §3
T2 sequence (Q1W675 whole entry): T1 sequence (whole entry)

CC(C)=CCC/C(C)=C/CCC1=C[C@H](c2ccc(C(C)(C)C)cc2)OC1=O
Activity [1]: Active
Activity [2]: Active
Activity [3]: Non-Toxic
Activity [4]: 40.9%
Activity [5]: inactive
Activity [6]: Active
Activity [7]: Active
Activity [8]: Active
AUC(0-t) [9]: 0.274 µg·h/mL
Activity [10]: inactive
Activity [11]: Active
inhibition [12]: Dose-dependent effect
IC50 [13]: 5.82 µM
